Inhibition data for three molecules are collected here from ChEMBL document CHEMBL1250448, “Inhibitor hijacking of Akt activation” (Nat Chem Biol, 2009).

In test [1] the test system is Fibroblast growth factor receptor 3 (Homo sapiens), P22607 [K650E]. Kind of test: Inhibition of FGFR3 K650E mutant at 1 uM in presence of 10 uM ATP by Select Screen kinase assay relative to untreated control. The procedure, abridged: (§1)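 Single-concentration profiling at 1 μM against a panel of 220 purified kinases, run as an outsourced SelectScreen kinase profiling service. Activity is expressed as percent inhibition.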
Sequence of Fibroblast growth factor receptor 3 (Homo sapiens), P22607 [K650E] (P22607 whole entry K650E): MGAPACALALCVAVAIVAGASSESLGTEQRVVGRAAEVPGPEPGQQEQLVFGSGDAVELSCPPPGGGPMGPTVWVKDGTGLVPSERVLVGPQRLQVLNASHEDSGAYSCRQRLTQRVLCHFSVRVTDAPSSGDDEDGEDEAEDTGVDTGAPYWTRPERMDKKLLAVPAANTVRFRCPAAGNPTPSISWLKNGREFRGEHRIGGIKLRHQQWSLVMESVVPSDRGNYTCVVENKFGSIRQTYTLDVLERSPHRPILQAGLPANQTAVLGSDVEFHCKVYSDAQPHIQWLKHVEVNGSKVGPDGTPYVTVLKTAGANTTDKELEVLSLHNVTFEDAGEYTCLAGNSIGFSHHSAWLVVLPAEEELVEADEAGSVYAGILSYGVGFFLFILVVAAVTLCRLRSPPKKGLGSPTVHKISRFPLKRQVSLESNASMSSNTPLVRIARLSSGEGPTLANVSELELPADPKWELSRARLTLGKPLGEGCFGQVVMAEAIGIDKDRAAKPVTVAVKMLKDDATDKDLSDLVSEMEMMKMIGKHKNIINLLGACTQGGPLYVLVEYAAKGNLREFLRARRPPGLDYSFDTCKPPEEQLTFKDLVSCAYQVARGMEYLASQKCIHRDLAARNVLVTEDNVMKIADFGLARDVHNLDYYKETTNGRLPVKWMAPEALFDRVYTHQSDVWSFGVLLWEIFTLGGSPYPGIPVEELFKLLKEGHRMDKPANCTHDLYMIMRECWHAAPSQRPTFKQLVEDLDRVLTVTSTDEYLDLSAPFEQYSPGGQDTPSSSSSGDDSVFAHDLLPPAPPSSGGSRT

In test [2] the target is Mitogen-activated protein kinase kinase kinase 9 (Homo sapiens) (UniProt P80192). Briefly: Inhibition of MAP3K9 at 1 uM in presence of 100 uM ATP by Select Screen kinase assay relative to untreated control. The procedure, abridged: as §1
Sequence of Mitogen-activated protein kinase kinase kinase 9 (Homo sapiens) (P80192 whole entry, looked up): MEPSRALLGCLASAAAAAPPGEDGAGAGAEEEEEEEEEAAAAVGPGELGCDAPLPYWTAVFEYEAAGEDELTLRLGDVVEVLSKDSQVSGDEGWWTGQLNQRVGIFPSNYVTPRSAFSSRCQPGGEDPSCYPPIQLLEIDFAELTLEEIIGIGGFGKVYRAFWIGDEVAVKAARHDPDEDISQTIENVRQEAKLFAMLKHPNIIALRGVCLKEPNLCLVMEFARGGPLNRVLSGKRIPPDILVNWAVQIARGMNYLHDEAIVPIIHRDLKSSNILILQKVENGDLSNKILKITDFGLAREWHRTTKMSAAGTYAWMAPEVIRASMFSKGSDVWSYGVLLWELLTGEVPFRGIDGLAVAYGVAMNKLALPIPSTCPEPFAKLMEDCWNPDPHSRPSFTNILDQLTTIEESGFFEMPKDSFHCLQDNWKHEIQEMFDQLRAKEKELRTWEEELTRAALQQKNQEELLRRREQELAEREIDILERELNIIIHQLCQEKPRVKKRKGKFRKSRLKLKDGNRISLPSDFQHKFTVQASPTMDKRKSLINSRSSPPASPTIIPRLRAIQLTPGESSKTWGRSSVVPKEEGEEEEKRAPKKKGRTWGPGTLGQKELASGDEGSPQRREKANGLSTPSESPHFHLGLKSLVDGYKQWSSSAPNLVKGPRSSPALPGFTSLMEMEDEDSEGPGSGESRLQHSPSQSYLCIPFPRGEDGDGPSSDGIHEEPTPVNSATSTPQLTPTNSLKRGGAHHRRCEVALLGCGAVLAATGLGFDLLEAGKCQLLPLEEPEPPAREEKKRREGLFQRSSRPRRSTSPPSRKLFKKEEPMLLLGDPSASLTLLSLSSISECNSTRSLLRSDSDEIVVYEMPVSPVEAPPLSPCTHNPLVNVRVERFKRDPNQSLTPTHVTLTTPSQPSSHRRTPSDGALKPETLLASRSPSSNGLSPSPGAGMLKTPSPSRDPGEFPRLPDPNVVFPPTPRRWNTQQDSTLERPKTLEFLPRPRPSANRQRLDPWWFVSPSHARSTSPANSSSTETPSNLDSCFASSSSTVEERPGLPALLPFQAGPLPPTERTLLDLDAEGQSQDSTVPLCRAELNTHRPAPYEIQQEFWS
Test [3] deals with Serine/threonine-protein kinase Nek4 (Homo sapiens) (UniProt P51957). Kind of test: Inhibition of NEK4 at 1 uM in presence of 100 uM ATP by Select Screen kinase assay relative to untreated control. The procedure, abridged:
as §1

Test [4] deals with T1, Inhibitor of nuclear factor kappa-B kinase subunit beta (Homo sapiens) (UniProt O14920).
T1 sequence (whole entry): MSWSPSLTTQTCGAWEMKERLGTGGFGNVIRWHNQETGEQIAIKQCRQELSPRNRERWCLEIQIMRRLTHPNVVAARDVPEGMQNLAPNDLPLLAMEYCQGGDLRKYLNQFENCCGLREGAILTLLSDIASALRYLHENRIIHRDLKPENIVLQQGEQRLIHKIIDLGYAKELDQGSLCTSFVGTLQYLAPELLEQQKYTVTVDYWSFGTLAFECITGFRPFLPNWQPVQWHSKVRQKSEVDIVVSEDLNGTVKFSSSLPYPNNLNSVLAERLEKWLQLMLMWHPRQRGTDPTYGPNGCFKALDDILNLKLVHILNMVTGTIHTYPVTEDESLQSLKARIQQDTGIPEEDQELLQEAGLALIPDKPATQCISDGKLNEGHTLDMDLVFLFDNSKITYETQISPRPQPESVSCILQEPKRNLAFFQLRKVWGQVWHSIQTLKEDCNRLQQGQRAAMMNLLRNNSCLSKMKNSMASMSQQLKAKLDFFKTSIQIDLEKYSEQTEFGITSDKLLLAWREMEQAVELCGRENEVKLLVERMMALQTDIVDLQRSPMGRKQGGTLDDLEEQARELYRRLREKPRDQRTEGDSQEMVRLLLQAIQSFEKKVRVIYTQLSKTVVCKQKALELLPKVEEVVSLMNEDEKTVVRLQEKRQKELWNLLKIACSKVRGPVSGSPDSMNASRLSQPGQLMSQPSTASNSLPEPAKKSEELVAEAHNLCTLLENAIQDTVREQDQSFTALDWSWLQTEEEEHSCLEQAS
Briefly: Inhibition of IKBKB at 1 uM in presence of 10 uM ATP by Select Screen kinase assay relative to untreated control. The procedure, abridged: as §1

Test [5] concerns the target Angiopoietin-1 receptor (Homo sapiens) (UniProt Q02763). Briefly: Inhibition of TEK at 1 uM in presence of 10 uM ATP by Select Screen kinase assay relative to untreated control. The method in brief: (§2)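 Commercial SelectScreen profiling panel of 220 purified kinases. Each kinase was tested at a single inhibitor concentration of 1 μM, and activity was expressed as percent inhibition.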

Test [6] has as its target Mitogen-activated protein kinase kinase kinase 8 (Homo sapiens) (UniProt P41279). Kind of test: Inhibition of MAP3K8 at 1 uM in presence of 100 uM ATP by Select Screen kinase assay relative to untreated control. The procedure, abridged:
as §1

The target of test [7] is Proto-oncogene tyrosine-protein kinase Src (Homo sapiens) (UniProt P12931). Kind of test: Inhibition of SRC N1 at 1 uM in presence of 10 uM ATP by Select Screen kinase assay relative to untreated control. The method in brief: as §2
Sequence of Proto-oncogene tyrosine-protein kinase Src (Homo sapiens) (P12931 2-536 limits assumed): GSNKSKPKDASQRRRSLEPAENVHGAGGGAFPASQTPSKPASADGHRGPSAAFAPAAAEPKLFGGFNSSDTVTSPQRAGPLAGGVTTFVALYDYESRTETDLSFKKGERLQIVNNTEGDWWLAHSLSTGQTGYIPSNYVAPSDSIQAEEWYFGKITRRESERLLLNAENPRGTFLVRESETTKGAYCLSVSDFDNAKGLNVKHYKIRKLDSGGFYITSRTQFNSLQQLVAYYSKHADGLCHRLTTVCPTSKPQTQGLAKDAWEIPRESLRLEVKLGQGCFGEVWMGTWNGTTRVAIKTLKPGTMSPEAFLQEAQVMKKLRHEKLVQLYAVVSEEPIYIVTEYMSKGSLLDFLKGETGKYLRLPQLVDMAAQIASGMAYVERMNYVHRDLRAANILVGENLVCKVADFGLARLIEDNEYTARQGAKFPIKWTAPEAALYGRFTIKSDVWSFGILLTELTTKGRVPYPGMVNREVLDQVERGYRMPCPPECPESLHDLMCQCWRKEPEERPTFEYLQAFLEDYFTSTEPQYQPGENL
Test [8] addresses Proto-oncogene tyrosine-protein kinase ROS (Homo sapiens) (UniProt P08922). Kind of test: Inhibition of ROS1 at 1 uM in presence of 10 uM ATP by Select Screen kinase assay relative to untreated control. The method in brief:
as §2

Test [9] concerns the target T2, Serine/threonine-protein kinase Nek1 (Homo sapiens) (UniProt Q96PY6).
T2 sequence (whole entry): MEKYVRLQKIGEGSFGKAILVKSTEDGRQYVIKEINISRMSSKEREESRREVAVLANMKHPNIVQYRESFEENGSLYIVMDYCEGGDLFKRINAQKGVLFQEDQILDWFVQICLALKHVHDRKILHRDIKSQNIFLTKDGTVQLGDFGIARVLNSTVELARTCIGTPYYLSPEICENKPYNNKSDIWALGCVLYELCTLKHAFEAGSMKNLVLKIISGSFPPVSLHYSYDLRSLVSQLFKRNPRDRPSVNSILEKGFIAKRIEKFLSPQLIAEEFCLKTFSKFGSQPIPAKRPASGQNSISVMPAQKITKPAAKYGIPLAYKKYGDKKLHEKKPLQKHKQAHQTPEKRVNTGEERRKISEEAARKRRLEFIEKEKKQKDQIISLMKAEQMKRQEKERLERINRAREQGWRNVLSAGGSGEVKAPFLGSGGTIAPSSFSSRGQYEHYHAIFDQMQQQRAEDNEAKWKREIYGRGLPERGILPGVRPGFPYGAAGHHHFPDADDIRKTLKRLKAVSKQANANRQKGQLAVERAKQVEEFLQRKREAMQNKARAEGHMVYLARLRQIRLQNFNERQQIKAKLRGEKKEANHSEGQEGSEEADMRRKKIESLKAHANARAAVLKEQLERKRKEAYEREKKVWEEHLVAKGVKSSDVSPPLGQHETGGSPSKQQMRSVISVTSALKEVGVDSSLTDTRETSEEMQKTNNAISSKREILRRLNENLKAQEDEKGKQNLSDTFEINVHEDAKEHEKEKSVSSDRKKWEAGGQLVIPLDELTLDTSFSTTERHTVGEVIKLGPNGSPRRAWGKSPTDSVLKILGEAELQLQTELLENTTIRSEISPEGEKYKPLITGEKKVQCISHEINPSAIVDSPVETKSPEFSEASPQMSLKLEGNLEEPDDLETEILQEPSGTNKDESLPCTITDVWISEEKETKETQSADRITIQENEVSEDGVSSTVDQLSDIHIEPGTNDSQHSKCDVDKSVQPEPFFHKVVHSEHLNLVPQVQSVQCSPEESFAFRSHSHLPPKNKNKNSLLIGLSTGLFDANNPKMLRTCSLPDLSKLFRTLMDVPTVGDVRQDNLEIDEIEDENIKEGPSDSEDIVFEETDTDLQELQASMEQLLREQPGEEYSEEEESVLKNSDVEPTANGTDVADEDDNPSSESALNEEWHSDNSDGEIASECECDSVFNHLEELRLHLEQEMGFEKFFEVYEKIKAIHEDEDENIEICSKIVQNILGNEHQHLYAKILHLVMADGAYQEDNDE
Briefly: Inhibition of NEK1 at 1 uM in presence of 10 uM ATP by Select Screen kinase assay relative to untreated control. The procedure, abridged: as §1

Test [10] concerns the target SRSF protein kinase 2 (Homo sapiens) (UniProt P78362). Briefly: Inhibition of SRPK2 at 1 uM in presence of 10 uM ATP by Select Screen kinase assay relative to untreated control. The procedure, abridged: as §2
Test [11] has as its target Serine/threonine-protein kinase 24 (Homo sapiens) (UniProt Q9Y6E0). Kind of test: Inhibition of STK24 at 1 uM in presence of 100 uM ATP by Select Screen kinase assay relative to untreated control. The procedure, abridged:
as §2

Sequence of Mitogen-activated protein kinase kinase kinase 8 (Homo sapiens) (P41279 whole entry): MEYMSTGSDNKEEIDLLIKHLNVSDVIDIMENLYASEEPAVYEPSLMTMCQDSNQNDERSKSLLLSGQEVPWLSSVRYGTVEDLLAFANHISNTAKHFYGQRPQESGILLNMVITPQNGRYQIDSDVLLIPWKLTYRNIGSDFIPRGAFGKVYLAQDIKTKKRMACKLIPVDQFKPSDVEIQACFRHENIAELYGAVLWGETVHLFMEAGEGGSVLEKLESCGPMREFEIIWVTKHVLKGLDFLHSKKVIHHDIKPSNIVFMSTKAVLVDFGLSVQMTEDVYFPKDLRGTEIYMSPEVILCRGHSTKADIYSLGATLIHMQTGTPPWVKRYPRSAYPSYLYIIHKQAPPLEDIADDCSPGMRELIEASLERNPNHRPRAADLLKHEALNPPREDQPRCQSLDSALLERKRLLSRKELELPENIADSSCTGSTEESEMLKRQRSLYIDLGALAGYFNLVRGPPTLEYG
Sequence of Angiopoietin-1 receptor (Homo sapiens) (Q02763 whole entry): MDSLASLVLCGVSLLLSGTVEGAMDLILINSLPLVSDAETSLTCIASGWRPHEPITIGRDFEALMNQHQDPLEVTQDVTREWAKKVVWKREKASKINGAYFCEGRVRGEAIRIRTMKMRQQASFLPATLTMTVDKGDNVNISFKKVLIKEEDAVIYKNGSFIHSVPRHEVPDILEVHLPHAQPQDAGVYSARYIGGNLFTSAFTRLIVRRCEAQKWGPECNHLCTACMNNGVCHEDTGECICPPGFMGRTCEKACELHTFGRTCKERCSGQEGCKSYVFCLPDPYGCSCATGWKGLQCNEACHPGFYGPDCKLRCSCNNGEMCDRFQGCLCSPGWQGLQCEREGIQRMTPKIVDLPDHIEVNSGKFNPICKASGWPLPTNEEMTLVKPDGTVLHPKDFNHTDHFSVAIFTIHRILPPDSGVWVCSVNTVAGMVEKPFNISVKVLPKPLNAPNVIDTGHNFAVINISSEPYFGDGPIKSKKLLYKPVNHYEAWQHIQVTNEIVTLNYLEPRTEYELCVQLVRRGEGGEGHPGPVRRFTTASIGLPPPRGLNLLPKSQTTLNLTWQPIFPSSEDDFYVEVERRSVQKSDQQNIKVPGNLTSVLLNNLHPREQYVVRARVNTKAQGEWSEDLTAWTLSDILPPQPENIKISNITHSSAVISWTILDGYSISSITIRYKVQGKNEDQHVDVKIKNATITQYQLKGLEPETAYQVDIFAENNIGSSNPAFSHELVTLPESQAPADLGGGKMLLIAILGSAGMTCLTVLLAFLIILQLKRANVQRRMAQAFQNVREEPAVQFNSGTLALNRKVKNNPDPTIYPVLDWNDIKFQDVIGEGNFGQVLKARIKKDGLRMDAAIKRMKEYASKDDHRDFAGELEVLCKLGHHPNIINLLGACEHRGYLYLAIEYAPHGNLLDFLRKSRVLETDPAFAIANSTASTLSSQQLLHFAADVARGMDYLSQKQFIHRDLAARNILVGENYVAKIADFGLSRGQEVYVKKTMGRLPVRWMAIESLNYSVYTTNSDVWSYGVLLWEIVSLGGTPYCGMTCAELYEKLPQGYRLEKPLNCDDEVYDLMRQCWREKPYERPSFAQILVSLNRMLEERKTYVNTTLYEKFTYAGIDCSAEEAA
Sequence of Serine/threonine-protein kinase Nek4 (Homo sapiens) (P51957 whole entry, looked up): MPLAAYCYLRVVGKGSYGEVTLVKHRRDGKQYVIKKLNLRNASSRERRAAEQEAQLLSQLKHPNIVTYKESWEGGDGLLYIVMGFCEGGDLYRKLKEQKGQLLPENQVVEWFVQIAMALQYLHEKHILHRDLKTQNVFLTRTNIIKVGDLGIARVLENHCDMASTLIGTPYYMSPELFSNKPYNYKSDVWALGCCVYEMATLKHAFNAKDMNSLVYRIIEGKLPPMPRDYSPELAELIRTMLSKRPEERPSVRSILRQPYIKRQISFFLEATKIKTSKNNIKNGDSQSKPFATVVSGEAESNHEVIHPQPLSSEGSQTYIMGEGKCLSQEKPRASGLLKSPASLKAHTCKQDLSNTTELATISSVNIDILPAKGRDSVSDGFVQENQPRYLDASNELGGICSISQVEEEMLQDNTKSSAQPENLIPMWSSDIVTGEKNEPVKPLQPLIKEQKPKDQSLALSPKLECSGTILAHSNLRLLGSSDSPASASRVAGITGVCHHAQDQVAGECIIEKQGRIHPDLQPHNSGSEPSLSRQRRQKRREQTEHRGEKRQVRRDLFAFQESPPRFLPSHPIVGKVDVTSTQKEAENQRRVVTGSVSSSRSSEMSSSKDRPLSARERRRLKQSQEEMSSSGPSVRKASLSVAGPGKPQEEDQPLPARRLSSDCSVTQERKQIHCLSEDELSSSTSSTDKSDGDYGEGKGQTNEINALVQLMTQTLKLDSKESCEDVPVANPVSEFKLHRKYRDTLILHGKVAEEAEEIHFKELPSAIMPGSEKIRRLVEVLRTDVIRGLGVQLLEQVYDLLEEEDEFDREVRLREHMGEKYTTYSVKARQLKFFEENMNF

Take `COc1ccccc1N1CCN(c2ncnc3[nH]nc(Br)c23)CC1`: the inhibition (commonly the change of the read-out against control, counted positive when it falls) in test [1] was determined as 12%; in test [2] it was 22%; in test [3] it was 10%; in test [4], 2%; in test [5], 12%; in test [6], 17%. Besides, the inhibition was 15% in test [7]; 21% in test [8]; 18% in test [9]; 4% in test [10]; 27% in test [11].

As to `O=C(NCCCNc1nc(Nc2cccc(NC(=O)N3CCCC3)c2)ncc1I)c1cccs1`, the inhibition in test [1] is 38%; in test [2] it was 98%; in test [3], 24%; in test [4] it was 6%; in test [5], 11%; in [6], 54%. Also, the inhibition in [7] stood at 30%; in test [8] it was 5%; in test [9] it was 92%; in test [10], 5%; in test [11], 2%.

For the molecule `Cc1n[nH]c2ccc(-c3cncc(OC[C@@H](N)Cc4c[nH]c5ccccc45)c3)cc12`, the inhibition in [1] is 8%; in [2], 15%; in [3], 41%; in test [4] it was 11%; in [5] it was -1%; in test [6], 50%. The inhibition amounted to 5% in test [7]; 17% in test [8]; 44% in test [9]; 39% in test [10]; 76% in [11].
